From ChEMBL document CHEMBL1124369, “Pyrido[3,4-e]-1,2,4-triazines and related heterocycles as potential antifungal agents” (1989)
In brackets after ≈: the same amount, converted by molar mass.

How the values were obtained:
[1] = test system: Kluyveromyces marxianus; test: Antifungal activity against Candida pseudotropicalis; Range is 0.25-4; type: functional
Outline: (§1)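 Agar dilution MIC. Twofold serial drug dilutions in yeast nitrogen base medium with 1% dextrose, 0.15% asparagine and 1.5% agar. Agar surfaces inoculated using a Steers multiple inocula replicator, then incubated at 35 °C for 24-48 h. MIC was recorded as the lowest concentration inhibiting visible growth. Amphotericin B, miconazole and nystatin served as controls.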

[2] = test system: Mucor fragilis; test: Antifungal activity against Mucor fragilis; type: functional; outline: as §1
[3] = test system: Trichophyton rubrum; test: Antifungal activity against Trichophyton rubrum; type: functional; outline: as §1
[4] = test system: Aspergillus niger; test: Antifungal activity against Aspergillus niger; type: functional; outline: as §1
[5] = test system: Candida albicans; test: Antifungal activity against Candida albicans; Range is 8-16; type: functional; outline: as §1
[6] = test system: Diutina rugosa; test: Antifungal activity against Candida rugosa; type: functional; outline: as §1
[7] = test system: Candida albicans; test: Antifungal activity against Candida stellatoidea; type: functional; outline: as §1
[8] = test system: Candida tropicalis; test: Antifungal activity against Candida tropicalis; Range is 8-16; type: functional; outline: as §1
[9] = test system: Candida parapsilosis; test: Antifungal activity against Candida parapsilosis; type: functional; conditions: Lodderomyces parapsilosis; outline: as §1
[10] = test system: Trichophyton benhamiae; test: Antifungal activity against Trichophyton mentagrophytes; type: functional, trychophyton mentagrophytes; outline: as §1
[11] = test system: Trichophyton benhamiae; test: Antifungal activity against Trichophyton mentagrophytes; Range is 64-128; type: functional, trychophyton mentagrophytes; outline: as §1
[12] = test system: Candida tropicalis; test: Antifungal activity against Candida tropicalis; Range is 64-128; type: functional; outline: as §1
[13] = test system: Kluyveromyces marxianus; test: Antifungal activity against Candida pseudotropicalis; type: functional; outline: as §1
[14] = test system: Candida albicans; test: Antifungal activity against Candida albicans; type: functional; outline: as §1
[15] = test system: Trichophyton rubrum; test: Antifungal activity against Trichophyton rubrum; Range is 64-128; type: functional
[16] = test system: Trichophyton benhamiae; test: Antifungal activity against Trichophyton mentagrophytes; Range is 8-32; type: functional, trychophyton mentagrophytes; outline: as §1
[17] = test system: Candida albicans; test: Antifungal activity against Candida albicans; Range is 16-32; type: functional; outline: as §1
[18] = test system: Candida tropicalis; test: Antifungal activity against Candida tropicalis; Range is 16-32; type: functional; outline: as §1
[19] = test system: Candida tropicalis; test: Antifungal activity against Candida tropicalis; Range is 4-8; type: functional; outline: as §1
[20] = test system: Candida albicans; test: Antifungal activity against Candida albicans; Range is 4-8; type: functional; outline: as §1
[21] = test system: Trichophyton benhamiae; test: Antifungal activity against Trichophyton mentagrophytes; Range is 4-8; type: functional, trychophyton mentagrophytes; outline: as §1
[22] = test system: Kluyveromyces marxianus; test: Antifungal activity against Candida pseudotropicalis; Range is 4-8; type: functional; outline: as §1
[23] = test system: Trichophyton rubrum; test: Antifungal activity against Trichophyton rubrum; Range is 4-16; type: functional; outline: as §1
[24] = test system: Candida albicans; test: Antifungal activity against Candida albicans; Range is 16-64; type: functional; outline: as §1
[25] = test system: Candida tropicalis; test: Antifungal activity against Candida tropicalis; Range is 32-64; type: functional; outline: as §1
[26] = test system: Aspergillus niger; test: Antifungal activity against Aspergillus niger; Range is 32-64; type: functional; outline: as §1
[27] = test system: Candida tropicalis; test: Antifungal activity against Candida tropicalis; Range is 0.25-0.5; type: functional
[28] = test system: Candida albicans; test: microbe, parasite or virus in culture
[29] = test system: Candida tropicalis; test: Antifungal activity against Candida tropicalis; Range is 4-16; type: functional; outline: as §1
[30] = test system: Trichophyton rubrum; test: Antifungal activity against Trichophyton rubrum; Range is 1-2; type: functional; outline: as §1
[31] = test system: Aspergillus niger; test: Antifungal activity against Aspergillus niger; Range is 16-128; type: functional; outline: as §1
[32] = test system: Candida tropicalis; test: Antifungal activity against Candida tropicalis; type: functional; outline: as §1
[33] = test system: Trichophyton rubrum; test: Antifungal activity against Trichophyton rubrum; Range is 32-128; type: functional; outline: as §1
[34] = test system: Trichophyton benhamiae; test: Antifungal activity against Trichophyton mentagrophytes; Range is 16-32; type: functional, trychophyton mentagrophytes
[35] = test system: Kluyveromyces marxianus; test: Antifungal activity against Candida pseudotropicalis; Range is 1-32; type: functional; outline: as §1
[36] = test system: Trichophyton rubrum; test: Antifungal activity against Trichophyton rubrum; Range is 2-4; type: functional; outline: as §1
[37] = test system: Candida tropicalis; test: Antifungal activity against Candida tropicalis; Range is 8-32; type: functional; outline: as §1

| SMILES | MIC [2] [µg/mL] | MIC [3] [µg/mL] | MIC [4] [µg/mL] | MIC [6] [µg/mL] | MIC [7] [µg/mL] | MIC [9] [µg/mL] | MIC [10] [µg/mL] | MIC [13] [µg/mL] | MIC [14] [µg/mL] | further results |
| --- | --- | --- | --- | --- | --- | --- | --- | --- | --- | --- |
| Clc1ccc(COC(Cn2ccnc2)c2ccc(Cl)cc2Cl)c(Cl)c1 (stereo not given) [MICONAZOLE] | 8 (≈ 19.2 µM) | 1 (≈ 2.4 µM) | 8 (≈ 19.2 µM) | 8 (≈ 19.2 µM) | 8 (≈ 19.2 µM) | 16 (≈ 38.4 µM) | 2 (≈ 4.81 µM) | – | – | MIC [1]: 0.25 µg/mL (≈ 0.601 µM); MIC [5]: 8 µg/mL (≈ 19.2 µM); MIC [8]: 8 µg/mL (≈ 19.2 µM) |
| Cc1nnc2ccccc2n1 | – | – | 128 (≈ 882 µM) | – | – | 128 (≈ 882 µM) | – | 128 (≈ 882 µM) | 128 (≈ 882 µM) | MIC [11]: 64 µg/mL (≈ 441 µM); MIC [12]: 64 µg/mL (≈ 441 µM); MIC [15]: 64 µg/mL (≈ 441 µM) |
| Cc1nccc2nncnc12 | – | 4 (≈ 27.4 µM) | 32 (≈ 219 µM) | – | – | 64 (≈ 438 µM) | – | 8 (≈ 54.7 µM) | – | MIC [16]: 8 µg/mL (≈ 54.7 µM); MIC [17]: 16 µg/mL (≈ 109 µM); MIC [18]: 16 µg/mL (≈ 109 µM) |
| Cc1cc2nncnc2c(C)n1 | – | 4 (≈ 25 µM) | 32 (≈ 200 µM) | – | – | 16 (≈ 99.9 µM) | – | – | – | MIC [19]: 4 µg/mL (≈ 25 µM); MIC [20]: 4 µg/mL (≈ 25 µM); MIC [21]: 4 µg/mL (≈ 25 µM); MIC [22]: 4 µg/mL (≈ 25 µM) |
| c1cc2nnc(C3CCCCC3)nc2cn1 | 64 (≈ 299 µM) | – | – | 32 (≈ 149 µM) | 32 (≈ 149 µM) | 64 (≈ 299 µM) | 16 (≈ 74.7 µM) | 32 (≈ 149 µM) | – | MIC [23]: 4 µg/mL (≈ 18.7 µM); MIC [24]: 16 µg/mL (≈ 74.7 µM); MIC [25]: 32 µg/mL (≈ 149 µM); MIC [26]: 32 µg/mL (≈ 149 µM) |
| C[C@@H]1[C@H](O)[C@@H](C)/C=C/C=C/C=C/C=C/C=C/C=C/C=C/[C@H](O[C@@H]2O[C@H](C)[C@@H](O)[C@H](N)[C@@H]2O)C[C@@H]2O[C@](O)(C[C@@H](O)C[C@@H](O)[C@H](O)CC[C@@H](O)C[C@@H](O)CC(=O)O[C@H]1C)C[C@H](O)[C@H]2C(=O)O [AMPHOTERICIN B] | 0.25 (≈ 0.271 µM) | 0.5 (≈ 0.541 µM) | 0.5 (≈ 0.541 µM) | > 128 | > 128 | 0.5 (≈ 0.541 µM) | 1 (≈ 1.08 µM) | 0.5 (≈ 0.541 µM) | – | MIC [27]: 0.25 µg/mL (≈ 0.271 µM); MIC [28]: 0.25 µg/mL (≈ 0.271 µM) |
| Fc1ccc(-c2nnc3ccncc3n2)cc1F | – | – | – | – | – | 16 (≈ 65.5 µM) | 4 (≈ 16.4 µM) | 8 (≈ 32.8 µM) | 16 (≈ 65.5 µM) | MIC [29]: 4 µg/mL (≈ 16.4 µM); MIC [30]: 1 µg/mL (≈ 4.09 µM); MIC [26]: 32 µg/mL (≈ 131 µM) |
| Fc1ccc(-c2nnc3ncccc3n2)cc1 | – | > 128 | – | 128 (≈ 566 µM) | 128 (≈ 566 µM) | – | 32 (≈ 141 µM) | 128 (≈ 566 µM) | 128 (≈ 566 µM) | MIC [31]: 16 µg/mL (≈ 70.7 µM); MIC [32]: 128 µg/mL (≈ 566 µM) |
| CC(=O)Nc1c(C)nc(C)c2nc(-c3ccc(F)cc3)nnc12 | – | – | 128 (≈ 411 µM) | – | – | 128 (≈ 411 µM) | – | 128 (≈ 411 µM) | 128 (≈ 411 µM) | MIC [11]: 64 µg/mL (≈ 206 µM); MIC [32]: 128 µg/mL (≈ 411 µM); MIC [33]: 32 µg/mL (≈ 103 µM) |
| CCC1(Cc2ccccc2)N=Nc2ccncc2N1 (stereo not given) | – | 32 (≈ 127 µM) | 128 (≈ 507 µM) | – | – | 128 (≈ 507 µM) | – | – | 128 (≈ 507 µM) | MIC [34]: 16 µg/mL (≈ 63.4 µM); MIC [35]: 1 µg/mL (≈ 3.96 µM); MIC [25]: 32 µg/mL (≈ 127 µM) |
| N#Cc1ccc(-c2nnc3ccncc3n2)cc1 | 128 (≈ 549 µM) | – | 128 (≈ 549 µM) | > 128 | 128 (≈ 549 µM) | 64 (≈ 274 µM) | – | – | 64 (≈ 274 µM) | MIC [36]: 2 µg/mL (≈ 8.58 µM); MIC [37]: 8 µg/mL (≈ 34.3 µM); MIC [21]: 4 µg/mL (≈ 17.2 µM); MIC [22]: 4 µg/mL (≈ 17.2 µM) |
